These results are taken from ChEMBL document CHEMBL3407373, “Design, synthesis and evaluation of a novel class of glucosamine mimetic peptides containing 1,3-dioxane” (2015).

What is called inhibition in vivo is the share of the control response that was lost under treatment.

Where a name gives a salt, the structure may show the parent alone.

The test system of one assay is Mus musculus. Put plainly: Antiinflammatory activity against ICR mouse ear edema model assessed as inhibition of xylene-induced edema at 10 umol/kg, po administered 30 mins prior to xylene challenge measured after 2 hrs relative to vehicle-treated control. The class given is functional. An outline of the steps:
(§1)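 Male ICR mice (18-20 g), 12/12 h light/dark, free food and water, acclimated 1 day; groups of twelve. Test agents were given by oral gavage as suspensions in 0.5% CMC, with CMC alone as vehicle control, 30 min before xylene was applied to both surfaces of the right ear; the left ear served as control. At 2 h, mice were decapitated and 8.0 mm ear biopsies were punched and weighed; edema = right minus left weight.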
Take `CC[C@H](C)[C@H](NCCC1OCC(C)(C)CO1)C(=O)N[C@H]1[C@@H](OC(C)=O)O[C@H](COC(C)=O)[C@@H](OC(C)=O)[C@@H]1OC(C)=O`: the inhibition in vivo at 10 µmol/kg stood at 79.8%.
On to `CC(=O)OC[C@H]1O[C@H](OC(C)=O)[C@H](NC(=O)[C@H](CC(C)C)NCCC2OCC(C)(C)CO2)[C@@H](OC(C)=O)[C@@H]1OC(C)=O`, for which the inhibition in vivo at 10 µmol/kg came out at 86.6%.
Consider `C[C@H](NCCC1OCC(C)(C)CO1)C(=O)N[C@H]1C(O)O[C@H](CO)[C@@H](O)[C@@H]1O` (some centres not stated), for which the inhibition in vivo at 10 µmol/kg was 86.8%.
For the compound `CC(C)[C@H](NCCC1OCC(C)(C)CO1)C(=O)N[C@H]1C(O)O[C@H](CO)[C@@H](O)[C@@H]1O` (some centres not stated), the inhibition in vivo at 10 µmol/kg was found to be 85.1%.
The same measure, in the same setting: to `CC1(C)COC(CCN[C@@H](Cc2c[nH]c3ccccc23)C(=O)N[C@H]2[C@@H](OCc3ccccc3)O[C@H](COCc3ccccc3)[C@@H](OCc3ccccc3)[C@@H]2OCc2ccccc2)OC1` belongs 80.1%.
On to `CC(=O)OC[C@H]1O[C@H](OC(C)=O)[C@H](NC(=O)[C@H](Cc2ccccc2)NCCC2OCC(C)(C)CO2)[C@@H](OC(C)=O)[C@@H]1OC(C)=O`, for which the inhibition in vivo at 10 µmol/kg was found to be 86.8%.
The same measure, in the same setting: the value for `CC(C)[C@H](NCCC1OCC(C)(C)CO1)C(=O)N[C@H]1[C@@H](OCc2ccccc2)O[C@H](COCc2ccccc2)[C@@H](OCc2ccccc2)[C@@H]1OCc1ccccc1` was 86.2%; that for `CC(C)C[C@H](NCCC1OCC(C)(C)CO1)C(=O)N[C@H]1C(O)O[C@H](CO)[C@@H](O)[C@@H]1O` (some centres not stated) was 81.8%; that for `CC1(C)COC(CCN[C@@H](Cc2ccccc2)C(=O)N[C@H]2C(O)O[C@H](CO)[C@@H](O)[C@@H]2O)OC1` (some centres not stated) was 81.9%.
Still for that read-out and setting: to `C[C@H](NCCC1OCC(C)(C)CO1)C(=O)N[C@H]1[C@@H](OCc2ccccc2)O[C@H](COCc2ccccc2)[C@@H](OCc2ccccc2)[C@@H]1OCc1ccccc1` belongs 90.3%; to `CC(=O)OC[C@H]1O[C@H](OC(C)=O)[C@H](NC(=O)[C@@H](NCCC2OCC(C)(C)CO2)C(C)C)[C@@H](OC(C)=O)[C@@H]1OC(C)=O`, 70.6%.
Consider `CC[C@H](C)[C@H](NCCC1OCC(C)(C)CO1)C(=O)N[C@H]1C(O)O[C@H](CO)[C@@H](O)[C@@H]1O` (some centres not stated), for which the inhibition in vivo at 10 µmol/kg was 88.7%.
The same measure, in the same setting: the value for `N[C@H]1C(O)O[C@H](CO)[C@@H](O)[C@@H]1O` (some centres not stated) [GLUCOSAMINE HYDROCHLORIDE] was 64.3%; that for `CC[C@H](C)[C@H](NCCC1OCC(C)(C)CO1)C(=O)N[C@H]1[C@@H](OCc2ccccc2)O[C@H](COCc2ccccc2)[C@@H](OCc2ccccc2)[C@@H]1OCc1ccccc1` was 81.6%; that for `CC(=O)OC[C@H]1O[C@H](OC(C)=O)[C@H](NC(=O)[C@H](Cc2c[nH]c3ccccc23)NCCC2OCC(C)(C)CO2)[C@@H](OC(C)=O)[C@@H]1OC(C)=O` was 80.7%.
Take `CC1(C)COC(CCN[C@@H](Cc2c[nH]c3ccccc23)C(=O)N[C@H]2C(O)O[C@H](CO)[C@@H](O)[C@@H]2O)OC1` (some centres not stated): the inhibition in vivo at 10 µmol/kg came out at 80.3%.
In the case of `CC1(C)COC(CCN[C@@H](Cc2ccccc2)C(=O)N[C@H]2[C@@H](OCc3ccccc3)O[C@H](COCc3ccccc3)[C@@H](OCc3ccccc3)[C@@H]2OCc2ccccc2)OC1`, the inhibition in vivo at 10 µmol/kg came to 87.1%.
Same read-out and setting: to `CC(=O)OC[C@H]1O[C@H](OC(C)=O)[C@H](NC(=O)[C@H](C)NCCC2OCC(C)(C)CO2)[C@@H](OC(C)=O)[C@@H]1OC(C)=O` belongs 84.2%; to `CC(C)C[C@H](NCCC1OCC(C)(C)CO1)C(=O)N[C@H]1[C@@H](OCc2ccccc2)O[C@H](COCc2ccccc2)[C@@H](OCc2ccccc2)[C@@H]1OCc1ccccc1`, 76.7%.

The next assay has as its system Mus musculus. As to the kind of experiment: Antiinflammatory activity against ICR mouse ear edema model assessed as inhibition of xylene-induced edema at 1 umol/kg, po administered 30 mins prior to xylene challenge measured after 2 hrs relative to vehicle-treated control. The class given is functional. An outline of the steps:
as §1
Regarding `CC[C@H](C)[C@H](NCCC1OCC(C)(C)CO1)C(=O)N[C@H]1C(O)O[C@H](CO)[C@@H](O)[C@@H]1O` (some centres not stated), the inhibition in vivo at 1 µmol/kg was found to be 70.8%.

The next assay concerns Mus musculus. As to the kind of experiment: Antiinflammatory activity against ICR mouse ear edema model assessed as inhibition of xylene-induced edema at 0.1 umol/kg, po administered 30 mins prior to xylene challenge measured after 2 hrs relative to vehicle-treated control. The format is functional. A digest of the protocol: as §1
Take `CC[C@H](C)[C@H](NCCC1OCC(C)(C)CO1)C(=O)N[C@H]1C(O)O[C@H](CO)[C@@H](O)[C@@H]1O` (some centres not stated): the inhibition in vivo at 0.1 µmol/kg is 44.3%.

For a further assay, the system named is Mus musculus. Put plainly: Antiinflammatory activity against ICR mouse ear edema model assessed as inhibition of xylene-induced edema at 100 mg/kg, po administered 30 mins prior to xylene challenge measured after 2 hrs relative to vehicle-treated control. The class given is functional. An outline of the steps: as §1
On to `CC(=O)Oc1ccccc1C(=O)O` [ASPIRIN], for which the inhibition in vivo at 100 mg/kg is 89.5%.
